Eight compounds from ChEMBL document CHEMBL1154447, “Synthesis, antimicrobial activity, pharmacophore analysis of some new 2-(substitutedphenyl/benzyl)-5-[(2-benzofuryl)carboxamido]benzoxazoles” (2008) can be followed below.

Holding throughout (assay type): functional
The subject of assay [1] is Klebsiella pneumoniae. As to the kind of experiment: Antibacterial activity against Klebsiella pneumoniae isolate containing extended spectrum beta lactamase after 24 hrs by twofold serial dilution technique. The essentials:
(§1)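 Broth microdilution in Mueller-Hinton broth. Isolates were subcultured overnight on MHA at 37 °C and passaged at least twice. McFarland 0.5 cultures […] were diluted to 10⁵ cfu/ml, giving 10⁴ cfu/ml per well, over two-fold compound dilutions. Plates were incubated at 37 °C in a humid chamber for 24 h. MIC was the lowest concentration completely inhibiting macroscopic growth. Triplicate per run.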

Assay [2] has as its system Klebsiella pneumoniae. As to the kind of experiment: Antibacterial activity against Klebsiella pneumoniae RSHM 574 after 24 hrs by twofold serial dilution technique. In outline:
as §1

Assay [3] deals with Pseudomonas aeruginosa. The experiment in a line: Antibacterial activity against gentamicin-resistant Pseudomonas aeruginosa isolate after 24 hrs by twofold serial dilution technique. In outline: (§2)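 Broth microdilution in Mueller-Hinton broth. Strains were subcultured overnight on MHA at 37 °C and passaged at least twice. McFarland 0.5 cultures […] were diluted to 10⁵ cfu/ml, giving 10⁴ cfu/ml per well, against two-fold dilutions from 1000 to 0.06. Solvent and medium controls were included. Plates were held at 37 °C in a humid chamber for 24 h, in triplicate. MIC is the lowest concentration with no macroscopic growth.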

The test system of assay [4] is Pseudomonas aeruginosa. As to the kind of experiment: Antibacterial activity against Pseudomonas aeruginosa […] after 24 hrs by twofold serial dilution technique. In outline:
as §1

Assay [5] has as its system Escherichia coli. As to the kind of experiment: Antibacterial activity against Escherichia coli isolate containing extended spectrum beta lactamase after 24 hrs by twofold serial dilution technique. The essentials:
as §1

In assay [6] the test system is Escherichia coli. The experiment in a line: Antibacterial activity against Escherichia coli ATCC 25922 after 24 hrs by twofold serial dilution technique. In outline: as §1
The subject of assay [7] is Bacillus subtilis. As to the kind of experiment: Antibacterial activity against ceftriaxone-resistant Bacillus subtilis isolate after 24 hrs by twofold serial dilution technique. The essentials:
as §2

The subject of assay [8] is Bacillus subtilis. As to the kind of experiment: Antibacterial activity against Bacillus subtilis ATCC 6633 after 24 hrs by twofold serial dilution technique. The essentials:
as §2

In assay [9] the test system is Staphylococcus aureus. The experiment in a line: Antibacterial activity against methicillin-resistant Staphylococcus aureus isolate after 24 hrs by twofold serial dilution technique. In outline: as §2
The subject of assay [10] is Staphylococcus aureus. The experiment in a line: Antibacterial activity against Staphylococcus aureus ATCC 25923 after 24 hrs by twofold serial dilution technique. The essentials: as §1
Assay [11] concerns Candida albicans. The experiment in a line: Antifungal activity against biofilm-positive Candida albicans isolate after 48 hrs by twofold serial dilution technique. The essentials:
(§3)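 Yeasts were subcultured on SDA at 35 °C for 24-48 h and passaged twice. Broth microdilution followed CLSI M27-A in RPMI-1640 with L-glutamine, MOPS-buffered to pH 7. Inoculum was McFarland 0.5 (10⁶ cfu/ml) diluted to 10⁴ cfu/ml, giving 10³ cfu/ml per well. Incubated at 35 °C in a humid chamber and read at 48 h as the lowest concentration with no macroscopic growth. Triplicate per run.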

In assay [12] the test system is Candida albicans. The experiment in a line: Antifungal activity against Candida albicans ATCC 10231 after 48 hrs by twofold serial dilution technique. Particulars: ATCC 10231, 48 h. In outline:
as §3

Assay [13] has as its system Pichia kudriavzevii. The experiment in a line: Antifungal activity against Candida krusei ATCC 6258 after 48 hrs by twofold serial dilution technique. Particulars: ATCC 6258, 48 h. In outline:
as §3

In brackets after ≈: the same amount, converted by molar mass.

With `O=C(Nc1ccc2oc(Cc3ccc(F)cc3)nc2c1)c1cc2ccccc2o1`, the MIC in [1] stood at 125 µg/mL (≈ 324 µM); in assay [2], 62.5 µg/mL (≈ 162 µM); in assay [3], 125 µg/mL (≈ 324 µM); in assay [4], 62.5 µg/mL (≈ 162 µM); in assay [5], 125 µg/mL (≈ 324 µM); in assay [6] (ATCC 25922, 24 h) it was 62.5 µg/mL (≈ 162 µM). The MIC in [7] came to 125 µg/mL (≈ 324 µM); in [8] (ATCC 6633, 24 h) it was 125 µg/mL (≈ 324 µM); in assay [9] it was 62.5 µg/mL (≈ 162 µM); in [10] (ATCC 25923, 24 h) it was 125 µg/mL (≈ 324 µM); in [11] it was 62.5 µg/mL (≈ 162 µM); in [12], 62.5 µg/mL (≈ 162 µM). The compound also came in with an MIC in [13] of 250 µg/mL (≈ 647 µM).

In the case of `Cc1ccc(Cc2nc3cc(NC(=O)c4cc5ccccc5o4)ccc3o2)cc1`, the MIC turned out to be 125 µg/mL (≈ 327 µM) in assay [1]; 62.5 µg/mL (≈ 163 µM) in [2]; 125 µg/mL (≈ 327 µM) in assay [3]; 62.5 µg/mL (≈ 163 µM) in [4]; 125 µg/mL (≈ 327 µM) in assay [5]; 62.5 µg/mL (≈ 163 µM) in assay [6] (ATCC 25922, 24 h). In addition, the MIC in assay [7] was determined as 125 µg/mL (≈ 327 µM); in assay [8] (ATCC 6633, 24 h) it was 125 µg/mL (≈ 327 µM); in [9] it was 62.5 µg/mL (≈ 163 µM); in assay [10] (ATCC 25923, 24 h) it was 125 µg/mL (≈ 327 µM); in assay [11], 62.5 µg/mL (≈ 163 µM); in assay [12] it was 62.5 µg/mL (≈ 163 µM). Besides, the MIC in [13] was found to be 250 µg/mL (≈ 654 µM).

As for `O=C(Nc1ccc2oc(-c3ccccc3)nc2c1)c1cc2ccccc2o1`, the MIC in assay [1] amounted to 125 µg/mL (≈ 353 µM); in assay [2], 62.5 µg/mL (≈ 176 µM); in [3], 62.5 µg/mL (≈ 176 µM); in [4] it was 62.5 µg/mL (≈ 176 µM); in assay [5], 125 µg/mL (≈ 353 µM); in assay [6] (ATCC 25922, 24 h) it was 62.5 µg/mL (≈ 176 µM). Moreover, the MIC in [7] was found to be 250 µg/mL (≈ 705 µM); in [8] (ATCC 6633, 24 h), 125 µg/mL (≈ 353 µM); in [9], 62.5 µg/mL (≈ 176 µM); in assay [10] (ATCC 25923, 24 h) it was 62.5 µg/mL (≈ 176 µM); in assay [11], 62.5 µg/mL (≈ 176 µM); in [12], 62.5 µg/mL (≈ 176 µM). The MIC in assay [13] was found to be 62.5 µg/mL (≈ 176 µM).

Regarding GENTAMICIN, the MIC in assay [1] is 7.8 µg/mL; in assay [2] it was 0.24 µg/mL; in assay [3], 62.5 µg/mL; in assay [4], 31.2 µg/mL; in assay [5], 15.6 µg/mL; in assay [6] it was 0.48 µg/mL. Also, the MIC turned out to be 0.12 µg/mL in assay [7], 0.24 µg/mL in [8], 7.8 µg/mL in assay [9] and 0.48 µg/mL in [10].

As to `O=C(Nc1ccc2oc(Cc3ccc(Cl)cc3)nc2c1)c1cc2ccccc2o1`, the MIC was determined as 125 µg/mL (≈ 310 µM) in [1]; 62.5 µg/mL (≈ 155 µM) in assay [2]; 125 µg/mL (≈ 310 µM) in assay [3]; 31.2 µg/mL (≈ 77.6 µM) in [4]; 125 µg/mL (≈ 310 µM) in assay [5]; 62.5 µg/mL (≈ 155 µM) in assay [6] (ATCC 25922, 24 h). Also, the MIC amounted to 125 µg/mL (≈ 310 µM) in assay [7]; 125 µg/mL (≈ 310 µM) in [8] (ATCC 6633, 24 h); 125 µg/mL (≈ 310 µM) in [9]; 125 µg/mL (≈ 310 µM) in assay [10] (ATCC 25923, 24 h); 62.5 µg/mL (≈ 155 µM) in assay [11]; 62.5 µg/mL (≈ 155 µM) in assay [12]. Further, the MIC in assay [13] came out at 125 µg/mL (≈ 310 µM).

Regarding `O=C(Nc1ccc2oc(Cc3ccc(Br)cc3)nc2c1)c1cc2ccccc2o1`, the MIC in [1] amounted to 62.5 µg/mL (≈ 140 µM); in assay [2] it was 62.5 µg/mL (≈ 140 µM); in assay [3], 15.6 µg/mL (≈ 34.9 µM); in assay [4] it was 31.2 µg/mL (≈ 69.9 µM); in assay [5], 125 µg/mL (≈ 279 µM); in assay [6] (ATCC 25922, 24 h) it was 62.5 µg/mL (≈ 140 µM). The MIC in [7] amounted to 125 µg/mL (≈ 279 µM); in assay [8] (ATCC 6633, 24 h) it was 125 µg/mL (≈ 279 µM); in assay [9], 62.5 µg/mL (≈ 140 µM); in assay [10] (ATCC 25923, 24 h) it was 125 µg/mL (≈ 279 µM); in [11] it was 62.5 µg/mL (≈ 140 µM); in [12], 62.5 µg/mL (≈ 140 µM). The MIC in [13] came out at 62.5 µg/mL (≈ 140 µM).

Consider `C[C@@H]1[C@H](O)[C@@H](C)/C=C/C=C/C=C/C=C/C=C/C=C/C=C/[C@H](O[C@@H]2O[C@H](C)[C@@H](O)[C@H](N)[C@@H]2O)C[C@@H]2O[C@](O)(C[C@@H](O)C[C@@H](O)[C@H](O)CC[C@@H](O)C[C@@H](O)CC(=O)O[C@H]1C)C[C@H](O)[C@H]2C(=O)O` [AMPHOTERICIN B], for which the MIC in assay [11] came to 0.24 µg/mL (≈ 0.26 µM); in assay [12] it was 0.48 µg/mL (≈ 0.519 µM); in assay [13], 1.9 µg/mL (≈ 2.06 µM).

Regarding `CC1COc2c(N3CCN(C)CC3)c(F)cc3c(=O)c(C(=O)O)cn1c23` (configuration not stated) [OFLOXACIN], the MIC in assay [1] came out at 3.9 µg/mL (≈ 10.8 µM); in assay [2] it was 0.12 µg/mL (≈ 0.332 µM); in assay [3], 62.5 µg/mL (≈ 173 µM); in [4] it was 62.5 µg/mL (≈ 173 µM); in assay [5], 7.8 µg/mL (≈ 21.6 µM); in [7] it was 3.9 µg/mL (≈ 10.8 µM). Moreover, the MIC was determined as 0.12 µg/mL (≈ 0.332 µM) in assay [8] (ATCC 6633, 24 h); 1.9 µg/mL (≈ 5.26 µM) in assay [9]; 0.12 µg/mL (≈ 0.332 µM) in assay [10] (ATCC 25923, 24 h).
